Source: ChEMBL document CHEMBL1125136, “Quinolone antibacterial agents substituted at the 7-position with spiroamines. Synthesis and structure-activity relationships” (1990)
≈ marks a conversion by molar mass, not a printed value.

Columns and labels:
[1] = Evaluated for minimum inhibitory concentration against […] bacteria […] SV-1; assay type: functional
Summary of the method: (§1)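 Broth microdilution MIC by standard technique. Values come from duplicate experiments and are stated as accurate to ±50%.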

Enterococcus faecalis = test: Evaluated for minimum inhibitory concentration against gram-positive bacteria Staphylococcus faecalis MGH-2
Staphylococcus aureus [2] = test: Evaluated for minimum inhibitory concentration against […] bacteria Staphylococcus aureus H228; assay type: functional; summary of the method: as §1
Staphylococcus aureus [3] = test: Evaluated for minimum inhibitory concentration against […] bacteria Staphylococcus aureus UC-76; assay type: functional; summary of the method: as §1
Enterobacter cloacae = test: Evaluated for minimum inhibitory concentration against gram-negative bacteria Enterobacter cloacae HA 2646; assay type: functional
Klebsiella pneumoniae = test: Evaluated for minimum inhibitory concentration against gram-negative bacteria Klebsiella pneumoniae MGH-2; assay type: functional; summary of the method: as §1
Streptococcus pyogenes = test: Evaluated for minimum inhibitory concentration against gram-positive bacteria Streptococcus pyogenes C203
Pseudomonas = test: Evaluated for minimum inhibitory concentration against gram-negative bacteria Pseudomonas rettgeri H1771; assay type: functional; summary of the method: as §1
Pseudomonas aeruginosa = test: Evaluated for minimum inhibitory concentration against gram-negative bacteria Pseudomonas aeruginosa UI-18; assay type: functional; summary of the method: as §1
Escherichia coli [4] = test: Evaluated for minimum inhibitory concentration against gram-negative bacteria Escherichia coli Vogel; assay type: functional; summary of the method: as §1
Escherichia coli [5] = test: Evaluated for minimum concentration needed to produce linear DNA at an intensity relative to oxolinic acid at 10 mg/mL. by gyrase mediated cleavage of DNA in Escherichia coli 560.; assay type: functional; conditions: read-out: MIC

Row | MIC [1] [µg/mL] | MIC (Enterococcus faecalis) [µg/mL] | MIC (Staphylococcus aureus [2]) [µg/mL] | MIC (Staphylococcus aureus [3]) [µg/mL] | MIC (Enterobacter cloacae) [µg/mL] | MIC (Klebsiella pneumoniae) [µg/mL] | MIC (Streptococcus pyogenes) [µg/mL] | MIC (Pseudomonas) [µg/mL] | MIC (Pseudomonas aeruginosa) [µg/mL] | MIC (Escherichia coli [4]) [µg/mL] | SMILES | minimum concentration for gyrase-mediated DNA cleavage (Escherichia coli [5]) [µg/mL]
1 | 12.5 (≈ 32.2 µM) | 12.5 (≈ 32.2 µM) | 6.3 (≈ 16.2 µM) | 3.1 (≈ 7.98 µM) | 25 (≈ 64.4 µM) | 25 (≈ 64.4 µM) | 50 (≈ 129 µM) | 100 (≈ 257 µM) | 50 (≈ 129 µM) | 12.5 (≈ 32.2 µM) | CCn1cc(C(=O)O)c(=O)c2cc(F)c(N3CCCC4(CCCNC4)C3)nc21 (centres undefined) | 50
2 | 0.4 (≈ 1.19 µM) | 0.8 (≈ 2.37 µM) | 0.4 (≈ 1.19 µM) | 0.05 (≈ 0.148 µM) | 0.1 (≈ 0.296 µM) | 0.2 (≈ 0.593 µM) | 0.4 (≈ 1.19 µM) | 0.2 (≈ 0.593 µM) | 0.4 (≈ 1.19 µM) | 0.05 (≈ 0.148 µM) | CCn1cc(C(=O)O)c(=O)c2cc(F)c(N3CCC(N)C3)c(F)c21 (centres undefined) | 1
3 | 0.025 (≈ 0.0639 µM) | 0.025 (≈ 0.0639 µM) | 0.025 (≈ 0.0639 µM) | 0.006 (≈ 0.0153 µM) | 0.1 (≈ 0.255 µM) | 0.1 (≈ 0.255 µM) | 0.025 (≈ 0.0639 µM) | 0.2 (≈ 0.511 µM) | 0.4 (≈ 1.02 µM) | 0.05 (≈ 0.128 µM) | CCNCC1CCN(c2c(F)cc3c(=O)c(C(=O)O)cn(C4CC4)c3c2F)C1 (centres undefined) [PD-117558] | 0.25
4 | 0.2 (≈ 0.479 µM) | 0.1 (≈ 0.24 µM) | 0.1 (≈ 0.24 µM) | 0.025 (≈ 0.0599 µM) | 0.2 (≈ 0.479 µM) | 0.2 (≈ 0.479 µM) | 0.2 (≈ 0.479 µM) | 0.4 (≈ 0.958 µM) | 1.6 (≈ 3.83 µM) | 0.1 (≈ 0.24 µM) | CCN1CCC2(CCN(c3c(F)cc4c(=O)c(C(=O)O)cn(C5CC5)c4c3F)C2)C1 (centres undefined) | 0.5
5 | 0.4 (≈ 1.07 µM) | 0.4 (≈ 1.07 µM) | 0.8 (≈ 2.14 µM) | 0.1 (≈ 0.268 µM) | 0.2 (≈ 0.536 µM) | 0.8 (≈ 2.14 µM) | 0.4 (≈ 1.07 µM) | 3.1 (≈ 8.3 µM) | 3.1 (≈ 8.3 µM) | 0.2 (≈ 0.536 µM) | CCn1cc(C(=O)O)c(=O)c2cc(F)c(N3CCC4(CCN(C)C4)C3)cc21 (centres undefined) | 5
6 | 0.05 (≈ 0.143 µM) | 0.05 (≈ 0.143 µM) | 0.05 (≈ 0.143 µM) | 0.025 (≈ 0.0716 µM) | 0.025 (≈ 0.0716 µM) | 0.025 (≈ 0.0716 µM) | 0.25 (≈ 0.716 µM) | 0.05 (≈ 0.143 µM) | 0.1 (≈ 0.286 µM) | 0.013 (≈ 0.0372 µM) | NC1CCN(c2c(F)cc3c(=O)c(C(=O)O)cn(C4CC4)c3c2F)C1 (centres undefined) | 0.1
7 | 1.6 | 3.1 | 1.6 | 0.8 | 0.2 | 0.4 | 1.6 | 0.8 | 1.6 | 0.2 | CCn1cc(C(=O)O)c(=O)c2cc(F)c(N3CCC4(CCCN4)C3)c(F)c21.Cl (centres undefined) | 2.5
8 | 0.4 (≈ 0.96 µM) | 0.4 (≈ 0.96 µM) | 0.4 (≈ 0.96 µM) | 0.1 (≈ 0.24 µM) | 0.4 (≈ 0.96 µM) | 0.8 (≈ 1.92 µM) | 0.2 (≈ 0.48 µM) | 6.3 (≈ 15.1 µM) | 12.5 (≈ 30 µM) | 0.4 (≈ 0.96 µM) | CC1COc2c(N3CCC4(CCN(C)C4)C3)c(F)c(N)c3c(=O)c(C(=O)O)cn1c23 (centres undefined) | 1

Row | SMILES | MIC [1] [µg/mL] | MIC (Enterococcus faecalis) [µg/mL] | MIC (Staphylococcus aureus [2]) [µg/mL] | MIC (Staphylococcus aureus [3]) [µg/mL] | MIC (Enterobacter cloacae) [µg/mL] | MIC (Klebsiella pneumoniae) [µg/mL] | MIC (Streptococcus pyogenes) [µg/mL] | MIC (Pseudomonas) [µg/mL] | MIC (Pseudomonas aeruginosa) [µg/mL] | MIC (Escherichia coli [4]) [µg/mL] | minimum concentration for gyrase-mediated DNA cleavage (Escherichia coli [5]) [µg/mL]
9 | CCn1cc(C(=O)O)c(=O)c2cc(F)c(N3CCNCC3)cc21 [NORFLOXACIN] | 3.1 (≈ 9.71 µM) | 3.1 (≈ 9.71 µM) | 3.1 (≈ 9.71 µM) | 0.4 (≈ 1.25 µM) | 0.1 (≈ 0.313 µM) | 0.2 (≈ 0.626 µM) | 3.1 (≈ 9.71 µM) | 0.2 (≈ 0.626 µM) | 0.8 (≈ 2.51 µM) | 0.1 (≈ 0.313 µM) | 5.2
10 | O=C(O)c1cn(C2CC2)c2cc(N3CCNCC3)c(F)cc2c1=O [CIPROFLOXACIN] | 0.4 (≈ 1.21 µM) | 0.4 (≈ 1.21 µM) | 1.6 (≈ 4.83 µM) | 0.1 (≈ 0.302 µM) |  | 0.025 (≈ 0.0754 µM) | 0.2 (≈ 0.604 µM) | 0.025 (≈ 0.0754 µM) | 0.1 (≈ 0.302 µM) | 0.025 (≈ 0.0754 µM) | 
11 | CC1COc2c(N3CCN(C)CC3)c(F)cc3c(=O)c(C(=O)O)cn1c23 (centres undefined) [OFLOXACIN] | 0.4 (≈ 1.11 µM) | 6.3 (≈ 17.4 µM) | 3.1 (≈ 8.58 µM) | 0.4 (≈ 1.11 µM) | 0.1 (≈ 0.277 µM) | 0.2 (≈ 0.553 µM) | 3.1 (≈ 8.58 µM) | 0.4 (≈ 1.11 µM) | 1.6 (≈ 4.43 µM) | 0.2 (≈ 0.553 µM) | 6.2
